{
  "source": "ChEMBL document CHEMBL1926607",
  "about": "(J Med Chem, 2011)",
  "key": {"[1]": {"target": "5-hydroxytryptamine receptor 2A (Rattus norvegicus, UniProt P14842)", "sequence (P14842 whole entry)": "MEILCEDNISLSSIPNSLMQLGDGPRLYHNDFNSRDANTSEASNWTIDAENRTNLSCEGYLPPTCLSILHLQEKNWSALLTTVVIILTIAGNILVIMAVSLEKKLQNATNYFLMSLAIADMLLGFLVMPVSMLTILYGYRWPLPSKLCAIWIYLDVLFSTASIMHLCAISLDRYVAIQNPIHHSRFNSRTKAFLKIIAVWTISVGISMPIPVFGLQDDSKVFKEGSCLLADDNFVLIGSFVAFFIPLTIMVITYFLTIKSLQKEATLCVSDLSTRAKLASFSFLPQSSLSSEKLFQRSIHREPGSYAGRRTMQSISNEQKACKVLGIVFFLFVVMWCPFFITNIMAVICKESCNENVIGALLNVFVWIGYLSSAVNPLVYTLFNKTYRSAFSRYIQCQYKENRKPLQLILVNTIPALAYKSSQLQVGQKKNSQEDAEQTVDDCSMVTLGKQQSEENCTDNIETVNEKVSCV", "experiment": "Displacement of [3H]ketanserin from 5HT2A receptor in Sprague-Dawley albinus rat frontal cortex membranes after 15 mins", "type": "cell membranes, Membrane", "procedure,_shortened": "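Rat frontal cortex membranes (male Sprague–Dawley, 180–200 g). Nonspecific binding was set with 1 μM cinanserin.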"}, "[2]": {"target": "5-hydroxytryptamine receptor 7 (Rattus norvegicus, UniProt P32305)", "sequence (P32305 whole entry)": "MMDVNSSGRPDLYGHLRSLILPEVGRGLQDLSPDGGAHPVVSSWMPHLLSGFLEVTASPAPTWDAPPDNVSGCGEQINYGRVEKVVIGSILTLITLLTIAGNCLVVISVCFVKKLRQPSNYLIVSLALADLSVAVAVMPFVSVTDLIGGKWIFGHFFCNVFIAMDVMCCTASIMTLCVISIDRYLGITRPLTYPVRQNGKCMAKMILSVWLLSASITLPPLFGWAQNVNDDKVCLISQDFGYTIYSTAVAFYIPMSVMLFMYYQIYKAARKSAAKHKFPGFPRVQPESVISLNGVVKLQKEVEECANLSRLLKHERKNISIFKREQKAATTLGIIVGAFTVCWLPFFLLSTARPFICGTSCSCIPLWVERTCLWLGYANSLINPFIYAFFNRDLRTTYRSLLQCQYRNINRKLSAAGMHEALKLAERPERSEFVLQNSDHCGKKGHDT", "experiment": "Displacement of [3H]-5-CT from 5HT7 receptor in Sprague-Dawley albinus rat hyphalamic membranes after 120 mins", "type": "cell membranes, Membrane"}, "[3]": {"experiment": "Neuroprotective activity in Wistar rat hippocampi primary neuronal cells assessed as protection against oxygen-glucose deprivation induced cell death at 10 uM after 18 hrs by MTT assay", "type": "functional, Hippocampus, Primary neuron"}, "[4]": {"target": "T1, Adrenergic receptor alpha-1 (Rattus norvegicus, UniProt P15823+P23944+P43140)", "T1 sequence (P15823 whole entry)": "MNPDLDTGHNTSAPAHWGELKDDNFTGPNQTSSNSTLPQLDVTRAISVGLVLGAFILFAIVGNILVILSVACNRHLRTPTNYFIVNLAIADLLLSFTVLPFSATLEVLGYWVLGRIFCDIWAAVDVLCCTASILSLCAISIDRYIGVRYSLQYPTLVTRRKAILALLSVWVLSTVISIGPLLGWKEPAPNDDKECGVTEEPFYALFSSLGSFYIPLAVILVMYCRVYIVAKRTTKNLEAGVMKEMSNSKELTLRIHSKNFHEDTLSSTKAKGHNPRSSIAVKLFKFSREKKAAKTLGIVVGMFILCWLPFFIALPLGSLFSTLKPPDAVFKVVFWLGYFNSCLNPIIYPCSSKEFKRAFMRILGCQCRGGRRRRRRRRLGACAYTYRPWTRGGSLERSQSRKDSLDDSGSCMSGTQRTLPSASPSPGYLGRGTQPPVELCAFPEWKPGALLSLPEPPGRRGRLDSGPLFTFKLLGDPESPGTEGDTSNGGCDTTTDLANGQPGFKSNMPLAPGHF", "T1 sequence (P23944 whole entry)": "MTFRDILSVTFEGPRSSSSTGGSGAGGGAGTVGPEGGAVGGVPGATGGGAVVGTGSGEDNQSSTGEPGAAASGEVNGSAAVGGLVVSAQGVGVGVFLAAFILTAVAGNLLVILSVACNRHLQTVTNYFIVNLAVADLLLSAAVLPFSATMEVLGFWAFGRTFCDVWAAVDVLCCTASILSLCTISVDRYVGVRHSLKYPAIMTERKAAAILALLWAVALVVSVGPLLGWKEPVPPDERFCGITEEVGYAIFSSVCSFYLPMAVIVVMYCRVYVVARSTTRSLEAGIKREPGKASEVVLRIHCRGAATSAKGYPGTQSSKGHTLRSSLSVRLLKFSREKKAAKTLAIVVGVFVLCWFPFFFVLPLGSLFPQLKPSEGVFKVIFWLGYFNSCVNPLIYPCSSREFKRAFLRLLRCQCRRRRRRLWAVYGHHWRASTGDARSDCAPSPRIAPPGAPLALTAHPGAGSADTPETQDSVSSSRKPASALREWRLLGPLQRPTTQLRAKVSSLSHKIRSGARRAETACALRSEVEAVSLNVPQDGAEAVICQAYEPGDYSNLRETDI", "T1 sequence (P43140 whole entry)": "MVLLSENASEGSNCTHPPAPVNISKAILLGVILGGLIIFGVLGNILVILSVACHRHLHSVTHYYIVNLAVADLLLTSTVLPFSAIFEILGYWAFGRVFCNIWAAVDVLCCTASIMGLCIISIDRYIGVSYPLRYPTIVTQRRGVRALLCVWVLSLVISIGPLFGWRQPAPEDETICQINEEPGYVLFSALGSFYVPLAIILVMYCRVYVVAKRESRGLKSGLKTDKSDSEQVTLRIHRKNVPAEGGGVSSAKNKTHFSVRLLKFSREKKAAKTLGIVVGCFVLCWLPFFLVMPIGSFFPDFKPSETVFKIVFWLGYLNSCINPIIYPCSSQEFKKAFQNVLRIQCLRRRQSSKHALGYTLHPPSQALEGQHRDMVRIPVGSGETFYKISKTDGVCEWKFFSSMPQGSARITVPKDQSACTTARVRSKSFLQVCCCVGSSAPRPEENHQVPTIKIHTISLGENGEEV", "experiment": "Displacement of [3H]prazosin from alpha1 adrenoceptor in Sprague-Dawley albinus rat cerebral cortex membranes after 30 mins", "type": "cell membranes, Membrane", "procedure,_shortened": "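Rat cerebral cortex membranes (about 250 μg protein; male Sprague–Dawley, 180–200 g) in 50 mM Tris-HCl with 10 mM MgCl2, pH 7.4. Incubation was 30 min at 25 °C with 0.2 nM [3H]prazosin and six competitor concentrations. Nonspecific binding was set with 10 μM phentolamine.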"}, "[5]": {"target": "T2, 5-hydroxytryptamine receptor 1A (Homo sapiens) (UniProt P08908)", "T2 sequence (whole entry)": "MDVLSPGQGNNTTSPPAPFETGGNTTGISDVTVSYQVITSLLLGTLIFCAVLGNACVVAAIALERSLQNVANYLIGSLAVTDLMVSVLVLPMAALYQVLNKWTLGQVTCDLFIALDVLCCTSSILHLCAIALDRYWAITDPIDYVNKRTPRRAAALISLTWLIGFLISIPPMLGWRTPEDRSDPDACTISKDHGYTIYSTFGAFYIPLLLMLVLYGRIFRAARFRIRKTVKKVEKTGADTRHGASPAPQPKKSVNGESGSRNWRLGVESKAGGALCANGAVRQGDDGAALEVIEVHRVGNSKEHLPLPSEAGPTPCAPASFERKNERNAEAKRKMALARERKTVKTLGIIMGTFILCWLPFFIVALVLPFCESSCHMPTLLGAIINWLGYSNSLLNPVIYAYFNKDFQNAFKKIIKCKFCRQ", "experiment": "Agonist activity at human 5HT1A receptor expressed in human HeLa cells assessed as inhibition of forskolin-stimulated cAMP production pretreated 20 mins before forskolin challenge measured after 2 hrs by RIA relative to control", "type": "functional, cell-based"}},
  "data": [
    {"smiles": "Cl.O=C1C2CCCN2C(=O)CN1CCCCNCC1CCc2ccccc2O1", "note": "(stereo not given)", "values": [
      {"measurement": "Ki", "setting": "[1]", "result": "> 1000", "unit": "nM"},
      {"measurement": "Ki", "setting": "[2]", "result": 418, "unit": "nM"},
      {"measurement": "Activity", "setting": "[3]", "result": 66, "unit": "%"},
      {"measurement": "Ki", "setting": "[4]", "result": 107, "unit": "nM"},
      {"measurement": "Emax", "setting": "[5]", "result": 87.6, "unit": "%"}
    ]}
  ]
}
